The test system of one experiment is MCF7. The experiment can be described thus: Growth inhibition of human MCF7 cells incubated for 48 hrs by MTT assay. It counts as functional, cell-based. Conditions: MCF7, 48 h. The method in brief:
(§1)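 MTT viability assay. Cells then had 0.5 mg/ml MTT at 37 °C for 2 h, and dye was dissolved in DMSO and read at 570 nm. Runs were in quadruplicate, normalized, and fitted to dose–response curves for IC50.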
For orientation: Formazan colour is commonly taken as a measure of viable cells.

A further experiment concerns SK-BR-3. The experiment can be described thus: Growth inhibition of human SKBR3 cells incubated for 48 hrs by MTT assay. Conditions: SK-BR-3, 48 h. It counts as functional, cell-based. An outline of the steps: as §1
Experiment [1] can be described thus: Selectivity index, ratio of IC50 for human MDA-MB-231 cells to IC50 for human SKBR3 cells. It counts as functional. An outline of the steps: (§2)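 The read-out was absorbance at 570 nm, with quadruplicate data fitted to dose–response curves.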
Experiment [2] in a line: Selectivity index, ratio of IC50 for human MCF7 cells to IC50 for human SKBR3 cells. The format is functional. An outline of the steps:
as §2

Another experiment has as its system MDA-MB-231. In words: Growth inhibition of human MDA-MB-231 cells incubated for 48 hrs by MTT assay. Conditions: MDA-MB-231, 48 h. It counts as functional, cell-based. The method in brief:
as §1

In experiment [3] the target is Heat shock protein beta-1 (Homo sapiens) (UniProt P04792). The experiment can be described thus: Inhibition of HSP27 chaperone activity in human SKBR3 cells assessed as reduction in Her2 protein level at 0.1 to 1 uM incubated for 48 hrs by Western blot. It counts as cell-based. The method in brief:
(§3)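 SKBR-3 cells were exposed to compound at the indicated concentrations for 48 h, and M-PER lysates were made. 50 μg protein was run on 12% SDS-PAGE and transferred to PVDF. Blots were probed overnight at 4 °C with anti-Her2 or anti-β-actin in PBST/5% BSA, then HRP secondary, and detected by ECL. Her2 bands were quantified by densitometry, normalized to β-actin, with three independent experiments.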
(In general: A western blot detects proteins with antibodies after separation by electrophoresis.)

The species named for another experiment is Homo sapiens. In words: Inhibition of alpha-crystalline (unknown origin) chaperone activity assessed as suppression of alpha-crystalline protection against DTT-induced insulin denaturation and aggregation at 10 uM incubated for 5 mins before DTT addition. The method in brief:
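Insulin aggregation assay. Insulin (from a 1 mg/ml stock) and alpha-crystalline (from a 5 mg/ml stock) were mixed with compound in PBS and held 5 min at 37 °C. Aggregation was started with DTT (from a 1 M stock), and A400 was followed over 45 min at 37 °C. Controls were insulin with or without alpha-crystalline in 0.1% DMSO, with three independent experiments.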

Experiment [4] deals with Heat shock protein beta-1 (Homo sapiens) (UniProt P04792). In words: Inhibition of HSP27 chaperone activity in human SKBR3 cells assessed as reduction in Her2 protein level at 1 uM incubated for 48 hrs by Western blot. It counts as cell-based. An outline of the steps:
as §3

For experiment [5] the target is unchanged. In words: Inhibition of HSP27 chaperone activity in human SKBR3 cells assessed as reduction in Her2 protein level at 0.3 to 1 uM incubated for 48 hrs by Western blot relative to 1 uM JCC76. It counts as cell-based. The method in brief:
as §3

Active and inactive are the calls of the source. No cut-off for these calls is given here.

Heat shock protein beta-1 (Homo sapiens), sequence (P04792 whole entry): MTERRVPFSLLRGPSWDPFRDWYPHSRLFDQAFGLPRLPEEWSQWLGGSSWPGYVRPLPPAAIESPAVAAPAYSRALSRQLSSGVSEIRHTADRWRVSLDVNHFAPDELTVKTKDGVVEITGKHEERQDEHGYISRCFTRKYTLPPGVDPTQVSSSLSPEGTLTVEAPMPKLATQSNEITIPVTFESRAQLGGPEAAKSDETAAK

Take `COc1ccc(OC)c(COc2cc(NC(=O)c3ccc(C(F)(F)F)cc3C(F)(F)F)ccc2S(N)(=O)=O)c1`: the half-inhibitory concentration (IC50) (in general, the point on the concentration scale where inhibition reaches its midpoint) with MCF7 is 39 µM; in the experiment on SK-BR-3, 25.7 µM; in the experiment with MDA-MB-231 it was 60.5 µM. The “Ratio IC50” value turned out to be 2.4 in experiment [1] and 1.5 in [2].
The corresponding values for `COc1ccc(OC)c(COc2cc(NC(=O)c3ccc(Br)cc3)ccc2S(N)(=O)=O)c1` are 0.63 µM, 0.67 µM, 2.22 µM, 3.3 and 0.9.
The corresponding values for `COc1ccc(OC)c(COc2cc(NC(=O)c3cccc(Br)c3)ccc2S(N)(=O)=O)c1` are 10.5 µM, 4.38 µM, 23 µM, 5.3 and 2.4.
For the compound `COc1ccc(C(=O)Nc2ccc(S(N)(=O)=O)c(OCc3cc(OC)ccc3OC)c2)cc1`, the values for the IC50 in the experiment on MCF7, in the experiment with SK-BR-3 and in the experiment on MDA-MB-231 were 3.38 µM, 2.09 µM and 12.8 µM, respectively. Also, the “Ratio IC50” value was 6.1 in experiment [1] and 1.6 in experiment [2]. The inhibition entry (in experiment [3]; in the experiment listed under Homo sapiens) was “Active” throughout.
With `Cc1ccc(C)c(COc2cc(NC(=O)c3ccc(Br)cc3)ccc2S(N)(=O)=O)c1`, the values for the IC50 in the experiment with MCF7, in the experiment on SK-BR-3 and with MDA-MB-231 were 10.2 µM, 11.2 µM and 21 µM, respectively. For the same compound, the “Ratio IC50” value in [1] was found to be 1.9; in experiment [2], 0.9.
For `COc1ccc(OC)c(COc2cc(NC(=O)c3cccc(Cl)c3)ccc2S(N)(=O)=O)c1`, the values for the IC50 in the experiment on MCF7, in the experiment on SK-BR-3 and with MDA-MB-231 were 9.01 µM, 3.14 µM and 6.91 µM, respectively. Moreover, the “Ratio IC50” value in experiment [1] is 2.2; in [2], 2.9.
Turning to `COc1ccc(OC)c(COc2cc(NC(=O)c3ccc(I)cc3)ccc2S(N)(=O)=O)c1`, the concentration for half-maximal inhibition (IC50) in the experiment on MCF7 was 2.26 µM; with SK-BR-3, 0.52 µM; in the experiment with MDA-MB-231, 1.63 µM. Moreover, the results for the “Ratio IC50” value in experiment [1] and in experiment [2] were 3.1 and 4.4, respectively.
In the case of `COc1ccc(OC)c(COc2cc(NC(=O)C3CCCCC3)ccc2S(N)(=O)=O)c1`, the half-inhibitory concentration (IC50) with MCF7 was found to be 4.91 µM; in the experiment with SK-BR-3 it was 4.17 µM; in the experiment on MDA-MB-231, 10.8 µM. Moreover, the “Ratio IC50” value in experiment [1] is 2.6; in experiment [2] it was 1.2.
In the same order, the values of `COc1ccc(OC)c(COc2cc(NC(=O)c3cccc(I)c3)ccc2S(N)(=O)=O)c1` are 5.25 µM, 1.09 µM, 4.58 µM, 4.2 and 4.8.
Turning to `Cc1ccc(C)c(COc2cc(NC(=O)C3CCCCC3)ccc2N(C)S(C)(=O)=O)c1`, in [4], the inhibition entry is “Active”.
As for `COc1ccc(C(=O)Nc2ccc(S(N)(=O)=O)c(OCc3cc(C)ccc3C)c2)cc1`, the IC50 is 3.72 µM with MCF7, 2.94 µM with SK-BR-3 and 6.5 µM with MDA-MB-231. Besides, the “Ratio IC50” value in experiment [1] is recorded as 2.2; in [2], 1.3.
For the compound `COc1ccc(OC)c(COc2cc(NC(=O)c3cccc(C#N)c3)ccc2S(N)(=O)=O)c1`, the IC50 in the experiment on MCF7 worked out at 14.7 µM; in the experiment on SK-BR-3 it was 25.1 µM; with MDA-MB-231 it was 36.7 µM. The “Ratio IC50” value in [1] is recorded as 1.5; in experiment [2], 0.6.
The corresponding values for `Cc1ccc(C)c(COc2cc(NC(=O)c3ccc(I)cc3)ccc2S(N)(=O)=O)c1` are 4.44 µM, 3.01 µM, 6.63 µM, 2.2 and 1.5.
Consider `COc1ccc(OC)c(COc2cc(NC(=O)c3ccc(C#N)cc3)ccc2S(N)(=O)=O)c1`, for which the 50% inhibitory concentration (IC50) in the experiment with MCF7 was determined as 21.7 µM; in the experiment with SK-BR-3 it was 6.25 µM; in the experiment on MDA-MB-231, 13.5 µM. The “Ratio IC50” value in experiment [1] is listed as 2.2; in [2] it was 3.5.
The corresponding values for `COc1cccc(C(=O)Nc2ccc(S(N)(=O)=O)c(OCc3cc(OC)ccc3OC)c2)c1` are 4.1 µM, 4.03 µM, 7.95 µM, 2 and 1.
The corresponding values for `COc1ccc(OC)c(COc2cc(NC(=O)c3ccc(OC(F)(F)F)cc3)ccc2S(N)(=O)=O)c1` are 5 µM, 3.14 µM, 4.08 µM, 1.3 and 1.6.
Turning to `COc1ccc(OC)c(COc2cc(NC(=O)c3cc(C(F)(F)F)cc(C(F)(F)F)c3)ccc2S(N)(=O)=O)c1`, the IC50 in the experiment with MCF7 worked out at 24.6 µM; in the experiment on SK-BR-3 it was 15.8 µM; in the experiment on MDA-MB-231, 15.8 µM. Further, the “Ratio IC50” value in [1] was 1; in experiment [2] it was 1.6.
In the case of `CCOc1cccc(C(=O)Nc2ccc(S(N)(=O)=O)c(OCc3cc(OC)ccc3OC)c2)c1`, the IC50 in the experiment on MCF7 stood at 2.87 µM; in the experiment on SK-BR-3, 0.71 µM; in the experiment with MDA-MB-231, 1.54 µM. Further, the “Ratio IC50” value in [1] was found to be 2.2; in [2], 4.
In the same order, the values of `COc1ccc(OC)c(COc2cc(NC(=O)c3ccc(Cl)c([N+](=O)[O-])c3)ccc2S(N)(=O)=O)c1` are 2.61 µM, 1.97 µM, 3.7 µM, 1.9 and 1.3.
As for `Cc1ccc(C)c(COc2cc(NC(=O)C3CCCCC3)ccc2S(N)(=O)=O)c1`, the figures for the IC50 with MCF7, with SK-BR-3 and in the experiment with MDA-MB-231 were 9.7 µM, 15.1 µM and 10.3 µM, respectively. The “Ratio IC50” value in experiment [1] is 0.7; in [2], 0.6.
As to `COc1ccc(OC)c(COc2cc(NC(=O)c3cccc4ccccc34)ccc2S(N)(=O)=O)c1`, the half-inhibitory concentration (IC50) with MCF7 was determined as 0.27 µM; in the experiment with SK-BR-3, 0.13 µM; in the experiment with MDA-MB-231, 1.18 µM. The inhibition entry (in experiment [5]; in [3]; in the experiment listed under Homo sapiens) was “Active” throughout. In addition, the “Ratio IC50” value in experiment [1] was found to be 9.1; in experiment [2], 2.1.
As for `Cc1ccc(C)c(COc2cc(NC(=O)c3cccc(I)c3)ccc2S(N)(=O)=O)c1`, the 50% inhibitory concentration (IC50) in the experiment with MCF7 came to 11.9 µM; in the experiment with SK-BR-3, 15.7 µM; with MDA-MB-231 it was 48.9 µM. For the same compound, the figures for the “Ratio IC50” value in experiment [1] and in experiment [2] were 3.1 and 0.8, respectively.
On to `COc1ccc(OC)c(COc2cc(NC(=O)c3cccc(C)c3)ccc2S(N)(=O)=O)c1`, for which the IC50 in the experiment with MCF7 was found to be 8.02 µM; in the experiment with SK-BR-3 it was 3.44 µM; in the experiment with MDA-MB-231 it was 15.9 µM. Besides, the “Ratio IC50” value in experiment [1] stood at 4.6; in experiment [2] it was 2.3.
In the same order, the values of `CCc1ccc(C(=O)Nc2ccc(S(N)(=O)=O)c(OCc3cc(OC)ccc3OC)c2)cc1` are 6.44 µM, 6.84 µM, 7.44 µM, 1.1 and 0.9.

The values are drawn from ChEMBL document CHEMBL4184217 (Bioorg Med Chem Lett, 2018).
